Results from different studies.
Each line is one published result; the experiments were not run side by side.
Target: Calcium/calmodulin-dependent protein kinase type II subunit gamma (CAMK2G, Homo sapiens, UniProt Q13555)

Structure (SMILES)	test	conditions	remaining binding [%]
CN(C)C(=O)Cn1cc(-c2nc([C@@](C)(c3ccc(-c4cnc(N)nc4)cc3)C3CC3)no2)cn1	cell-free assay, competition with immobilised ligand	1 µM	100
Cc1cnc(Nc2ccc(C(=O)N3CCC(N4CCCC4)CC3)cc2)nc1-c1cc2ccccc2s1	binding, competition with immobilised ligand	1 µM	74
C=CC(=O)N1CCC(C(=O)NCC(=O)N2CCN(c3nc(-c4cnc(N)nc4C(F)F)nc(N4CCOCC4)n3)CC2)CC1	binding, competition with immobilised ligand	1 µM	100
O=C(NCCCN1CCOCC1)c1ccc(Nc2nccc(-c3cc4ccccc4s3)n2)cc1	binding, competition with immobilised ligand	1 µM	90
COc1cnc(Nc2cccc(S(N)(=O)=O)c2)nc1N1CCN(c2ccccc2)CC1	binding, competition with immobilised ligand	1 µM	94
O=C(c1ccc(Nc2ncc(Cl)c(-c3cc4ccccc4s3)n2)cc1)N1CCC(N2CCCC2)CC1	binding, competition with immobilised ligand	1 µM	82
CN(C)c1nccc(-c2cnn3ncccc23)n1	binding	1 µM	100
O=C(NCC1CCOCC1)c1n[nH]cc1NC(=O)c1c(F)cccc1F	binding, competition with immobilised ligand	1 µM	88
CS(=O)(=O)NCC[C@H](NC(=O)c1cncc2c1cnn2-c1ccc(F)cc1)c1ccnc(S(C)(=O)=O)c1	cell-free assay, competition with immobilised ligand	1 µM	99
C[C@@H](c1ccc(-n2cnc3c(N)ncnc32)cc1)N1CCc2nn(C)c(Cc3ccccc3)c2C1=O	binding, competition with immobilised ligand	0.1 µM	94
Nc1ncc2c(n1)-c1c([nH]c3ccc(C#CC4CC4)cc13)CCCC2	binding, competition with immobilised ligand	1 µM	100
COc1ccnn2ncc(-c3ccnc(N(C)C)n3)c12	binding	1 µM	100
C[C@@H]1CN(c2cc(-c3n[nH]c4ccc(OC5(C)CC5)cc34)ncn2)C[C@H](C)O1	cell-free assay, competition with immobilised ligand	0.1 µM	100
FC(F)(F)Oc1cccc(-c2cnc3ccc(-c4ccncc4)nn23)c1	cell-free assay, competition with immobilised ligand	5 µM	39
CN(c1nccc(-c2cnn3ncccc23)n1)C1CC1	binding	1 µM	100
FC(F)(F)c1ccc2c(c1)nc(-c1cccnc1)n2C1CC1	cell-free assay, competition with immobilised ligand	1 µM	100
F[C@@H]1CCN(c2nccc(-c3cnn4ncccc34)n2)C1	binding	1 µM	100
CO[C@H]1CC[C@H](CNc2ccc(S(=O)(=O)NC(=O)c3ccc(N4CCN(CC5=C(c6ccc(Cl)cc6)CC(C)(C)CC5)CC4)cc3Oc3cnc4[nH]ccc4c3)cc2[N+](=O)[O-])CC1	cell-free assay, competition with immobilised ligand	1 µM	75
c1cnn2ncc(-c3ccnc(N4CCC45COC5)n3)c2c1	binding	1 µM	91
CCS(=O)(=O)c1cc2cc(C[C@](O)(CC(C)(C)c3ccc(F)cc3C(N)=O)C(F)(F)F)[nH]c2cn1	cell-free assay, competition with immobilised ligand	1 µM	100
